These results are taken from PMC3428514 (Molecular cell, 2012).

For one assay, the system named is Cdc25B. To be noted: read-out: IC50, Cdc25B; ref Vogt et al., 2003; cited from earlier work.
Another assay has as its system X-IAP. Particulars: read-out: IC50, X-IAP; ref Glover et al., 2003; cited from earlier work.
A further assay addresses caspase-8 (Homo sapiens, UniProt Q14790). Put plainly: caspase-8 dimerization by Superdex 200 gel filtration. It counts as biochemical. To be noted: 10 μM, 15 minutes at 30°C. The procedure, abridged: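 Recombinant caspase-8 (100 nM) incubated 15 min at 30°C with test compound at 10 μM, DMSO, or 10 μM Ac-VAD-CHO, then run on Superdex 200 gel filtration. Collected fractions analysed by SDS-PAGE with Coomassie Blue staining, and caspase activity measured in each fraction.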
On the technique in general: In gel filtration, larger molecules generally elute earlier.

Peptide text beside a SMILES is read from it.

As a reminder, the IC50 is the concentration that gives 50% inhibition.

Chain of caspase-8 (Q14790 217-479, species assumed): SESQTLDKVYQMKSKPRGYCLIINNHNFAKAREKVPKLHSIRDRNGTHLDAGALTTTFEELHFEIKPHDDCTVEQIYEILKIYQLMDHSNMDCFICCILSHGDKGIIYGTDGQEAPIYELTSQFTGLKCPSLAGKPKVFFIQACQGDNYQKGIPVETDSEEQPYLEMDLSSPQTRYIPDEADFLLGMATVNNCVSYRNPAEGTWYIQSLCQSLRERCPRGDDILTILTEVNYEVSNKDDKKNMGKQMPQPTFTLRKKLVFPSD

In the case of `CSC(=S)NN=C(c1ccccn1)c1ccccn1.[Cu][Br]` [Comp-C], the IC50 in the assay on Cdc25B and in the assay on X-IAP was over 10 µM throughout.
With `CC(=O)N[C@H](C(=O)N[C@@H](C)C(=O)N[C@H](C=O)CC(=O)O)C(C)C` [Ac-VAD-CHO] (Ac-Val-Ala-Asp-aldehyde), the “effect on caspase-8 dimerization” value at caspase-8 is “shift to the dimeric species”.
